Test results as given in ChEMBL document CHEMBL1152279 (J Med Chem, 2008).

What was measured:
[1] = molecular target: Histamine H2 receptor (Cavia porcellus) (UniProt P47747); test: Agonist activity at histamine H2 receptor in guinea pig spontaneously beating right atrium assessed as positive chronotropic activity relative to histamine; assay type: functional, tissue-based; details: Cardiac atrium
[2] = molecular target: T1, Histamine H2 receptor (Cavia porcellus, UniProt P47747); test: Agonist activity at histamine H2 receptor in guinea pig spontaneously beating right atrium assessed as positive chronotropic activity; assay type: functional, tissue-based, Cardiac atrium
[3] = molecular target: Histamine H1 receptor (Homo sapiens) (UniProt P35367); test: Antagonist activity at histamine H1 receptor in human U373 MG cells assessed as inhibition of histamine-induced intracellular calcium level preincubated for 15 mins prior to histamine challenge; assay type: functional, cell-based; details: U-373MG ATCC
In short: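 U373-MG human cells expressing H1R, calcium assay. […] KB was derived from IC50 by the Cheng-Prusoff equation. Values are the mean of two experiments.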

[4] = molecular target: Histamine H1 receptor (Cavia porcellus) (UniProt P31389); test: Antagonist activity at histamine H1 receptor in guinea pig ileum assessed as […]
[5] = molecular target: Histamine H3 receptor (Homo sapiens, UniProt Q9Y5N1); test: Activity at human recombinant histamine H3 receptor expressed in Sf9 cells coexpressing Galphai, G-beta-1-gamma-2 and RGS4 by steady-state GTPase activity assay
In short: (§1)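 Membranes from Sf9 insect cells expressing the receptor construct named in each line: hH1R with RGS4, hH2R-GsR or gpH2R-GsR fusion, hH3R with GRi, Gβ1γ2 and RGS4, or hH4R-RGS19 fusion with GRi2 and Gβ1γ2. […] Values are mean ± SEM.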

[6] = molecular target: T2, Histamine H2 receptor (Homo sapiens, UniProt P25021); test: Activity at human recombinant histamine H2 receptor-Gsalpha fusion protein expressed in Sf9 cells by steady-state GTPase activity assay
In short: (§2)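 Membranes from Sf9 insect cells expressing the receptor construct named in each line: hH1R with RGS4, hH2R-GsR or gpH2R-GsR fusion, hH3R with GRi, Gβ1γ2 and RGS4, or hH4R-RGS19 fusion with GRi2 and Gβ1γ2. Values are mean ± SEM.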

[7] = molecular target: T1, Histamine H2 receptor; test: Activity at guinea pig recombinant histamine H2 receptor-Gsalpha fusion protein expressed in Sf9 cells by steady-state GTPase activity assay; in short: as §2
[8] = molecular target: Histamine H4 receptor (Homo sapiens, UniProt Q9H3N8); test: Activity at human recombinant histamine H4 receptor-RGS19 fusion protein expressed in Sf9 cells coexpressing Galphai2 and G-beta-1-gamma-2 by steady-state GTPase activity assay
[9] = molecular target: Histamine H1 receptor (Cavia porcellus, UniProt P31389); test: Antagonist activity at histamine H1 receptor in guinea pig ileum assessed as inhibition of histamine-induced […]; assay type: functional, tissue-based; details: read-out: pA2 (converted)
[10] = molecular target: Histamine H2 receptor (Cavia porcellus) (UniProt P47747); test: Activity at guinea pig recombinant histamine H2 receptor-Gsalpha fusion protein expressed in Sf9 cells by steady-state GTPase activity assay relative to histamine; in short: as §1
[11] = molecular target: Histamine H1 receptor (Homo sapiens) (UniProt P35367); test: Activity at human recombinant histamine H1 receptor expressed in Sf9 cells coexpressing RGS4 by steady-state GTPase activity assay relative to histamine; in short: as §1
[12] = molecular target: T2, Histamine H2 receptor; test: Activity at human recombinant histamine H2 receptor-Gsalpha fusion protein expressed in Sf9 cells by steady-state GTPase activity assay relative to histamine; in short: as §1
[13] = Terminal half life in nude mouse plasma; assay type: ADME, organism-based; details: read-out: beta t1/2

T2 sequence (P25021 whole entry, the tested form may be a part): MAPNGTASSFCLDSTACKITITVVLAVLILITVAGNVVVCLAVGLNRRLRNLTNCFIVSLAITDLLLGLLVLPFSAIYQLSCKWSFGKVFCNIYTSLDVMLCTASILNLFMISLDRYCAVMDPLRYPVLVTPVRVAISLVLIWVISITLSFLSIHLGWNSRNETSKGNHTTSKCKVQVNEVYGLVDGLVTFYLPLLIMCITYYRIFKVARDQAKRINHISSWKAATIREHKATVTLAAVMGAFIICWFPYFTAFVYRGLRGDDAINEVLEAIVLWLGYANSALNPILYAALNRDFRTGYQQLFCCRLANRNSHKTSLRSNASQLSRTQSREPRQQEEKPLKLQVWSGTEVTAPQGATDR
T1 sequence (P47747 whole entry): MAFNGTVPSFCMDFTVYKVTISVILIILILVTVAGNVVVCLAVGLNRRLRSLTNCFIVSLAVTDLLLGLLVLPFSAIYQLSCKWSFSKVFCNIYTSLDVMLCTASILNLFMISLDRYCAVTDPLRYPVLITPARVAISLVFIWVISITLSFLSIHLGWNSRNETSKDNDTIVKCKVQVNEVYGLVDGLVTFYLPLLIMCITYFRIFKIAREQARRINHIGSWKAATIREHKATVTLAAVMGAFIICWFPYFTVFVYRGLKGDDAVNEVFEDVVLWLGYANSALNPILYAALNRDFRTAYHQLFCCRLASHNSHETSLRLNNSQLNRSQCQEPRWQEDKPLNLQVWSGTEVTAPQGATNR
Sequence of Histamine H2 receptor (Cavia porcellus) (P47747 whole entry, the tested form may be a part): as the sequence (P47747 whole entry) above
Sequence of Histamine H1 receptor (P31389 whole entry, the tested form may be a part): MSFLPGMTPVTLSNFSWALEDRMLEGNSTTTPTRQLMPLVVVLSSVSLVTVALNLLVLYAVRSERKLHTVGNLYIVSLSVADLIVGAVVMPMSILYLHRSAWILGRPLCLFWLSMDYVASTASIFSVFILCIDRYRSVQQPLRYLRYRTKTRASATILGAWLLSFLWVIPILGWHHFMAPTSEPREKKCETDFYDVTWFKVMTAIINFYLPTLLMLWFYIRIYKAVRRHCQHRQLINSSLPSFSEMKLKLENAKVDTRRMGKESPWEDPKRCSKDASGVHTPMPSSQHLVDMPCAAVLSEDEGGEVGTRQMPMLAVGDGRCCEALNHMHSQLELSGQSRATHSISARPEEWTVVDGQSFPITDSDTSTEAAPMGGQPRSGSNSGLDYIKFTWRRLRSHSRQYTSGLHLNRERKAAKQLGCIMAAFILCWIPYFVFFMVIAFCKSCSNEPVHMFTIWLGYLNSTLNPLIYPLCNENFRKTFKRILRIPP
Sequence of Histamine H1 receptor (Homo sapiens) (P35367 whole entry, the tested form may be a part): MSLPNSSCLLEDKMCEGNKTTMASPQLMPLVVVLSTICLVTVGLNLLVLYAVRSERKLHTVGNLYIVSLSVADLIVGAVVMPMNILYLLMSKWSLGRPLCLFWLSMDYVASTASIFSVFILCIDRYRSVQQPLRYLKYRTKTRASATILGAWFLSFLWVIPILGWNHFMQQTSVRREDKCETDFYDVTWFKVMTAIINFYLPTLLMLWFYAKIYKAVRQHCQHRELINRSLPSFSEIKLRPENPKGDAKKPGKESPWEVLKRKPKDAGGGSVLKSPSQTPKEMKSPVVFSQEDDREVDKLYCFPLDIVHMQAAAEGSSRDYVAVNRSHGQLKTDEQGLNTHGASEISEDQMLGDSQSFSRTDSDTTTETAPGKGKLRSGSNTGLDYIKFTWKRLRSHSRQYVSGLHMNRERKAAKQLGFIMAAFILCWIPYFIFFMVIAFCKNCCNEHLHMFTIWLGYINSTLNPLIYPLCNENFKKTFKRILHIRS
Sequence of Histamine H1 receptor (Cavia porcellus) (P31389 whole entry): as the sequence (P31389 whole entry, the tested form may be a part) above
Sequence of Histamine H3 receptor (Q9Y5N1 whole entry, the tested form may be a part): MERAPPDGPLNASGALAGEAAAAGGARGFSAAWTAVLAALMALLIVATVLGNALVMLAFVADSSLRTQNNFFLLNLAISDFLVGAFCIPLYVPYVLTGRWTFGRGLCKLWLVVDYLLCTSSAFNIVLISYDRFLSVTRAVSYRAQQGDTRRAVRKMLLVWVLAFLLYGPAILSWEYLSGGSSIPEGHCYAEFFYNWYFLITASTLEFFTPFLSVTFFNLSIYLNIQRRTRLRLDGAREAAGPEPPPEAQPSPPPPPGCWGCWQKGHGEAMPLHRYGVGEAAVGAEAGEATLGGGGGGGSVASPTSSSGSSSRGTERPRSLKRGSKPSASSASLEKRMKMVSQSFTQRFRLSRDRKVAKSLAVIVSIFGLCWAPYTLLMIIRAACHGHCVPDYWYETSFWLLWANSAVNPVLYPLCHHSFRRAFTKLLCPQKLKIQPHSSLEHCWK

SMILES | Activity [1] | Emax [1] | EC50 [2] | Kb [3] | Kb [9] | further results
N=C(NCCCc1c[nH]cn1)NC(=O)CC(c1ccc(Br)cc1)c1ccc(Br)cc1 | 130% | 60% |  |  |  | 
CC(CC(=O)NC(=N)NCCCc1c[nH]cn1)c1ccccn1 (centres undefined) | 2610% | 98% | 0.038 µM | 7.4 µM |  | 
N=C(NCCCc1c[nH]cn1)NC(=O)CC(c1ccccc1)c1ccc(F)cc1 (centres undefined) | 1830% | 95% | 0.055 µM |  |  | pD'2 [4]: 5.39
CC(C(=O)NC(=N)NCCCc1c[nH]cn1)c1ccccc1 (centres undefined) | 28% | 88% |  | 8.8 µM |  | 
NC(=NCCCc1cnc[nH]1)NC(=O)CC1CCCCC1 |  |  | 0.1 µM |  | 2.45 µM | 
N=C(NCCCc1c[nH]cn1)NC(=O)CCCC1CCCCC1 | 269% | 89% | 0.372 µM | 1.1 µM | 0.741 µM | 
N=C(NCCCc1c[nH]cn1)NC(=O)CCC1CCCCC1 | 1610% | 98% |  | 1.6 µM |  | 
N=C(NCCCc1c[nH]cn1)NC(=O)CC(c1ccccc1)c1ccc(F)c(F)c1 (centres undefined) | 1850% | 81% |  | 1.2 µM |  | pD'2 [4]: 6.06
CC(C(=O)NC(N)=NCCCc1cnc[nH]1)C1CCCCC1 (centres undefined) |  |  | 0.138 µM |  | 2.34 µM | 
CC(C(=O)NC(=N)NCCCc1c[nH]cn1)C1CCCCC1 (centres undefined) | 729% | 86% |  | 8.8 µM |  | 
N=C(NCCCc1c[nH]cn1)NC(=O)CC(c1ccccc1)c1nccs1 (centres undefined) | 2630% | 100% |  | 6.8 µM |  | Activity [10]: 8570%; Efficacy [10]: 0.94; Kb [5]: 0.113 µM; Activity [11]: 1%; Activity [12]: 1000%; Efficacy [12]: 0.8
NC(=NCCCc1cnc[nH]1)NC(=O)Cc1ccccc1 |  |  | 0.182 µM |  | 0.575 µM | 
N=C(NCCCc1c[nH]cn1)NC(=O)C1CCCCC1 | 2090% | 102% |  | 6 µM |  | 
Cc1nc[nH]c1CSCC(=O)NC(N)=NCCCc1cnc[nH]1 |  |  | 0.0309 µM |  | 4.27 µM | 
N=C(NCCCc1c[nH]cn1)NC(=O)CC(c1ccccc1)c1ccccn1 (centres undefined) | 1960% | 97% | 0.0513 µM | 4.9 µM | 11.2 µM | 
N=C(NCCCc1c[nH]cn1)NC(=O)CC(c1ccc(F)c(F)c1)c1nccs1 (centres undefined) | 2000% | 90% | 0.0501 µM | 4.6 µM | 4.68 µM | half-life [13]: 28 min
N=C(NCCCc1c[nH]cn1)NC(=O)CCc1ccccc1 | 607% | 97% | 0.166 µM | 9.2 µM | 2.14 µM | 
N=C(NCCCc1c[nH]cn1)NC(=O)CC(c1ccc(F)c(F)c1)c1nccn1Cc1ccccc1 (centres undefined) | 251% | 54% | 0.398 µM | 2.9 µM |  | 

Now from value to compound, other results behind:

Activity [1] | Emax [1] | EC50 [2] | Kb [3] | Kb [9] | SMILES | further results
 |  | 0.0977 µM |  |  | NC(=NCCCc1cnc[nH]1)NC(=O)CC(c1ccc(F)c(F)c1)c1ncc[nH]1 (centres undefined) | 
 |  | 0.038 µM |  |  | CC(CC(=O)NC(N)=NCCCc1cnc[nH]1)c1cccs1 (centres undefined) | EC50 [5]: 0.00164 µM; EC50 [6]: 0.109 µM; EC50 [7]: 0.021 µM; EC50 [8]: 0.0063 µM
 |  | 0.309 µM |  |  | NC(=NCCCc1cnc[nH]1)NC(=O)CC(c1ccc(Cl)cc1)c1ccc(Cl)cc1 | 
 |  | 0.0282 µM |  | 0.741 µM | NC(=NCCCc1cnc[nH]1)NC(=O)CC(c1ccccc1)c1ccccc1 | EC50 [6]: 0.078 µM; EC50 [7]: 0.006 µM; EC50 [8]: 0.0086 µM
 |  | 0.0339 µM |  | 3.72 µM | NC(=NCCCc1cnc[nH]1)NC(=O)CC(c1ccc(F)cc1)c1ccccn1 (centres undefined) | 
 |  | 0.038 µM |  | 4.68 µM | NC(=NCCCc1cnc[nH]1)NC(=O)CC(c1ccccc1)c1nccs1 (centres undefined) | EC50 [6]: 0.12 µM; EC50 [7]: 0.014 µM; EC50 [8]: 0.0663 µM
 |  | 0.0389 µM |  |  | CC(CC(=O)NC(N)=NCCCc1cnc[nH]1)c1nccs1 (centres undefined) | 
 |  | 1.05 µM |  |  | NC(=NCCCc1cnc[nH]1)NC(=O)C(c1ccccc1)c1ccccc1 | 
